Assay [1] has as its target T1, Cathepsin G (Homo sapiens, UniProt P08311).
T1 sequence (P08311 whole entry): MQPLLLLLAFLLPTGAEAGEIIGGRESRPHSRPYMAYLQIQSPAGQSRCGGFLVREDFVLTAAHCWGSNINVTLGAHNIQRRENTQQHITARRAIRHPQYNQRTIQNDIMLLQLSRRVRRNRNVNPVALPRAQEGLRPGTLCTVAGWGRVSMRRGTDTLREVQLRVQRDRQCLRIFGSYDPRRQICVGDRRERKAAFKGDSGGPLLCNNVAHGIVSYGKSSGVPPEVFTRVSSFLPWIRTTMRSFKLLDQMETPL
As to the kind of experiment: Inhibition of cathepsin G in human U937 cells. In kind it is cell-based, U-937.

For assay [2], the target named is T2, Myeloblastin (Homo sapiens, UniProt P24158).
T2 sequence (P24158 whole entry): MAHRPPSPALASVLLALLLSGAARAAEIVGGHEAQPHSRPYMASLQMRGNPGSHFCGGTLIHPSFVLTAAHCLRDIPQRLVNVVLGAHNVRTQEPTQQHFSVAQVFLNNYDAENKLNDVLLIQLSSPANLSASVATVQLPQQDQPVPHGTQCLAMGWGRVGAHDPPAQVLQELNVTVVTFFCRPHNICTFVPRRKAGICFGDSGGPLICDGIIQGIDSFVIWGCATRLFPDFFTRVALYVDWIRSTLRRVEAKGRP
As to the kind of experiment: Inhibition of proteinase-3 in human U937 cells. Type of assay: cell-based, U-937.

The target of assay [3] is T3, Myeloblastin (Mus musculus, UniProt Q61096).
T3 sequence (Q61096 whole entry): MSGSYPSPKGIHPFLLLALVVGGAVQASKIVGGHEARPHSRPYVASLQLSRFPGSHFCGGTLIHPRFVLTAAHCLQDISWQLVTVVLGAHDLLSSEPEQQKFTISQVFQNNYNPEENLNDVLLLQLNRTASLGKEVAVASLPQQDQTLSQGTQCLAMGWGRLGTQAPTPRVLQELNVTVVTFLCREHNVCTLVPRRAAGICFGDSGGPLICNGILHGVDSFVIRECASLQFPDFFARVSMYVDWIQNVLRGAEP
As to the kind of experiment: Inhibition of proteinase-3 activation in beta-estradiol differentiated mouse EcoM-G cells after 24 hrs. In kind it is cell-based. The method, boiled down:
(§1)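 EcoM-G cells (cultures <3 months old) washed and seeded at 0.5×10^6 cells/ml without β-estradiol. After 24 h, compound added in Me₂SO (final 0.5%), then cells differentiated a further 24 h, harvested and lysed. NE assayed with 400 μM MeOSuc-AAPV-AMC, CG with 1 mM Suc-AAPF-pNA (405 nm, 5 min), Pr-3 with 10 μM internally quenched substrate (ex 328/em 393 nm), all from the same lysates. IC50 from four-parameter Hill fit.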

The next assay has as its target Dipeptidyl peptidase 1 (Homo sapiens, UniProt P53634). As to the kind of experiment: Inhibition of human recombinant cathepsin C after 10 mins. The method, boiled down: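 Recombinant human cathepsin C at 1 nM in 25 mM MES pH 6.0, 50 mM NaCl, 5 mM DTT, with 50 μM Gly-Arg-AMC (twice Km). Enzyme preincubated with inhibitor 10 min, then substrate added, at room temperature. Fluorogenic AMC release.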

For assay [4], the target named is T1, Cathepsin G. The assay is described as follows: Blockade of cathepsin G processing in human U937 cells by densitometry. Type of assay: cell-based, U-937. The method, boiled down:
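U937 cells washed, plated at 2×10^6 cells/ml in methionine/glutamine-free RPMI, inhibitor or 0.5% Me₂SO added during 30 min starvation, pulsed with [³⁵S]methionine (10 μCi/ml) 30 min, re-seeded in complete medium with inhibitor and chased 3 h. Lysates bound to aprotinin-agarose 1 h at room temperature, SDS-PAGE and fluorography. CG band quantitated by densitometry as % inhibition vs vehicle.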

Another assay deals with T4, Neutrophil elastase (Mus musculus, UniProt Q3UP87).
T4 sequence (Q3UP87 whole entry): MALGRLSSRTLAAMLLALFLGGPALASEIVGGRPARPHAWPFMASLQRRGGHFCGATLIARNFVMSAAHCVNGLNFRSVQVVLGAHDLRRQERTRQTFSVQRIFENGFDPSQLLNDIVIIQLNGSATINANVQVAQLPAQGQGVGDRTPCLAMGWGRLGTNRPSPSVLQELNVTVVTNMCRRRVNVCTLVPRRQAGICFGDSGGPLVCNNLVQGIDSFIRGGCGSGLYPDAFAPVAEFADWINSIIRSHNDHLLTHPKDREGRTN
The assay is described as follows: Inhibition of neutrophil elastase activation in beta-estradiol differentiated mouse EcoM-G cells after 24 hrs. In kind it is cell-based. The method, boiled down:
as §1

Assay [5] addresses T5, Cathepsin G (Mus musculus) (UniProt P28293).
T5 sequence (whole entry): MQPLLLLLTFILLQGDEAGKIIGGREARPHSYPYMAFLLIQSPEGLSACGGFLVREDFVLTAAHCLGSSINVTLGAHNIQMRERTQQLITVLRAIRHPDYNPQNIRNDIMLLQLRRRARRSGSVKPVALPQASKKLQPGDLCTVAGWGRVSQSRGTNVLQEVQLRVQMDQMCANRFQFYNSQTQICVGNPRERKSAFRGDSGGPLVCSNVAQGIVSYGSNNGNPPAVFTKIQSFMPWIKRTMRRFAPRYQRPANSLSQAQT
As to the kind of experiment: Inhibition of cathepsin G activity in beta-estradiol differentiated mouse EcoM-G cells at 10 uM after 24 hrs in the absence of estradiol. Type of assay: cell-based. In a few lines: (§2)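 EcoM-G cells seeded without β-estradiol to differentiate. 10 μM compound or vehicle added 24 h after estrogen removal, and aliquots taken over time up to 3 days. CG activity in extracts measured with 1 mM Suc-Ala-Ala-Pro-Phe-pNA, absorbance at 405 nm over 5 min, in 100 mM Tris pH 7.5, 1 M NaCl.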

The target in assay [6] is T5, Cathepsin G (Mus musculus). As to the kind of experiment: Inhibition of cathepsin G activity in beta-estradiol differentiated mouse EcoM-G cells at 10 uM after 3 days in the absence of estradiol. In kind it is cell-based. The method, boiled down:
as §2

In assay [7] the target is T6, Neutrophil elastase (Homo sapiens) (UniProt P08246).
T6 sequence (whole entry): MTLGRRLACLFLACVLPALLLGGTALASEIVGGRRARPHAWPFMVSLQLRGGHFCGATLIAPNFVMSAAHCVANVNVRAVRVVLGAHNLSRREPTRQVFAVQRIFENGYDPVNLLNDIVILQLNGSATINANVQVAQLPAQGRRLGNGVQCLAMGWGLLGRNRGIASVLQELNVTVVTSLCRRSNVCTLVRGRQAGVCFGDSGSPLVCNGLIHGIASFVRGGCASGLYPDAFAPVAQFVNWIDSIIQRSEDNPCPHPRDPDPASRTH
To be noted: U-937, 1 uM.

The target of assay [8] is T7, Neutrophil elastase (Mus musculus) (UniProt Q3UP87).
T7 sequence (whole entry): T4 sequence (Q3UP87 whole entry)
Particulars: EcoM-G, 1 uM.

In a further assay the target is Procathepsin L (Homo sapiens, UniProt P07711). The assay is described as follows: Inhibition of human recombinant cathepsin L after 10 mins.
Chain of Procathepsin L (P07711 whole entry): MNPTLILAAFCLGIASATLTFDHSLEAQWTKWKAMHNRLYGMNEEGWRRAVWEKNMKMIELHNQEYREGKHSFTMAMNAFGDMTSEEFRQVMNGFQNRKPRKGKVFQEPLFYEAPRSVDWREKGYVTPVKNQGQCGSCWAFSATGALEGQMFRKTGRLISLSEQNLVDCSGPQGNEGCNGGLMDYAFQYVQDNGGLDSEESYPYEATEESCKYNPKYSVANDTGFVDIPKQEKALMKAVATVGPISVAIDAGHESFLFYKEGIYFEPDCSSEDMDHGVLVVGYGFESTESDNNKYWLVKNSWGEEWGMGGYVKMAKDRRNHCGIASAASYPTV
The next assay relates to U-937. The assay is described as follows: Effect on neutrophil elastase protein expression in human U937 cells at 30 uM after 7 days by Western blot. Type of assay: functional, cell-based.

Calls of active or inactive are those of the source. No cut-off for these calls is given here.

Chain of Dipeptidyl peptidase 1 (P53634 25-134 limits assumed): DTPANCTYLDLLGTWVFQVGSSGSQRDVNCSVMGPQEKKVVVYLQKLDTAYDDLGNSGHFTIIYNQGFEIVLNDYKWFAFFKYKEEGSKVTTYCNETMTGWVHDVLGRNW
Chain of Dipeptidyl peptidase 1 (P53634 231-394 limits assumed): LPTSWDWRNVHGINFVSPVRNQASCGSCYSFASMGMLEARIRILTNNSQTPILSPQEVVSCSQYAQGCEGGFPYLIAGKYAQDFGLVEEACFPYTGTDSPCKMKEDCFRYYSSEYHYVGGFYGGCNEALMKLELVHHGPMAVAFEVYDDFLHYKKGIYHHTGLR
Chain of Dipeptidyl peptidase 1 (P53634 395-463 limits assumed): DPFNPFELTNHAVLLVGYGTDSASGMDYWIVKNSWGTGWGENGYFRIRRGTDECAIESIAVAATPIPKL

With `N#C[C@@]1(NC(=O)[C@@H](N)Cc2cccs2)C[C@@H]1c1ccccc1.O=C(O)C(F)(F)F`, the IC50 at Cathepsin G [1] is more than 50 µM; against Myeloblastin [2] it was more than 50 µM; on Myeloblastin [3], 140 nM; on Dipeptidyl peptidase 1, 14 nM; against Cathepsin G [4], 150 nM; against Neutrophil elastase it was 160 nM. The IC50 on Procathepsin L amounted to 5.4 µM. Also, the outcome in assay [5] and in assay [6] was Active. In addition, the inhibition in assay [7] is more than 90%; in assay [8], 80%. For the same molecule, in the assay with U-937, the result was inactive.

Source of the values: ChEMBL document CHEMBL1156470, “Inhibition of the activation of multiple serine proteases with a cathepsin C inhibitor requires sustained exposure to prevent pro-enzyme processing” (J Biol Chem, 2007).
